According to BindingDB's records for doi:10.1021/acs.jmedchem.9b02004 (University of Illinois At Chicago, 2020):

Target: T1, Acid ceramidase (Homo sapiens, UniProt Q13510)
T1 sequence (Q13510 whole entry): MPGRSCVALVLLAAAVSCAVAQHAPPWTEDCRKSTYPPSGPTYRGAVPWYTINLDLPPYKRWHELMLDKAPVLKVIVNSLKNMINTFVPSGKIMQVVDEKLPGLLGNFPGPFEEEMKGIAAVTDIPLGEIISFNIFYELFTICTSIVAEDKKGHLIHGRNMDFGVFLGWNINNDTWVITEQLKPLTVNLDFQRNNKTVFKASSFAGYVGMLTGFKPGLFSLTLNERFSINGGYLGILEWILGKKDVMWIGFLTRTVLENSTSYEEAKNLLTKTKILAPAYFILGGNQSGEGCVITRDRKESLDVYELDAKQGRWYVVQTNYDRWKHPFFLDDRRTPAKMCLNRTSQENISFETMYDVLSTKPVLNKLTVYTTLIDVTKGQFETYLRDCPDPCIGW
Assay: Time-dependent inhibition of human acid ceramidase expressed in HEK293 cells using Rbm14-12 as substrate by fluorescence assay
Summary of the method: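 hAC-enriched lysates with fluorogenic substrate Rbm 14-12; vehicle 1% DMSO; time-dependent inhibition analysed for ki/KI and ki; two independent experiments, each in two technical replicates.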

For `CC(C)CNC(=O)n1c(=O)oc2cc(C3CCN(C)CC3)ccc21`, the kinact was 0.0025 s⁻¹.
